According to ChEMBL document CHEMBL2396594, “Designing allosteric regulators of thrombin. Exosite 2 features multiple subsites that can be targeted by sulfated small molecules for inducing inhibition” (J Med Chem, 2013):
Activity calls are given as the source filed them. The rule behind the calls is not given here.

Key:
[1] = (§1) Binding affinity to human plasma alpha-thrombin exosite-2 using spectrozyme TH as substrate after overnight incubation at 25 degC by spectrophotometric analysis in presence of 6.5 uM gamma'-fibrinogen peptide; type: cell-free
Homo sapiens [2] = species: Homo sapiens; assay: as §1; type: cell-free
[3] = (§2) Binding affinity to human plasma alpha-thrombin exosite-2 using spectrozyme TH as substrate after overnight incubation at 25 degC by spectrophotometric analysis in presence of 2 uM gamma'-fibrinogen peptide; type: cell-free
Homo sapiens [4] = species: Homo sapiens; assay: as §2; type: cell-free
[5] = (§3) Binding affinity to human plasma alpha-thrombin exosite-2 using spectrozyme TH as substrate after overnight incubation at 25 degC by spectrophotometric analysis in presence of 10 uM heparin octasaccharide; type: cell-free
Homo sapiens [6] = species: Homo sapiens; assay: as §3; type: cell-free
[7] = (§4) Binding affinity to human plasma alpha-thrombin exosite-2 using spectrozyme TH as substrate after overnight incubation at 25 degC by spectrophotometric analysis in presence of 3 uM heparin octasaccharide; type: cell-free
Homo sapiens [8] = species: Homo sapiens; assay: as §4; type: cell-free
[9] = (§5) Binding affinity to human plasma alpha-thrombin exosite-2 using spectrozyme TH as substrate after overnight incubation at 25 degC by spectrophotometric analysis in presence of 1 uM heparin octasaccharide; type: cell-free
Homo sapiens [10] = species: Homo sapiens; assay: as §5; type: cell-free
[11] = (§6) Binding affinity to human plasma alpha-thrombin exosite-2 using spectrozyme TH as substrate after overnight incubation at 25 degC by spectrophotometric analysis in presence of 42.6 uM unfractionated heparin; type: cell-free
Homo sapiens [12] = species: Homo sapiens; assay: as §6; type: cell-free
[13] = (§7) Binding affinity to human plasma alpha-thrombin exosite-2 using spectrozyme TH as substrate after overnight incubation at 25 degC by spectrophotometric analysis in presence of 25 uM unfractionated heparin; type: cell-free
Homo sapiens [14] = species: Homo sapiens; assay: as §7; type: cell-free
[15] = (§8) Binding affinity to human plasma alpha-thrombin exosite-2 using spectrozyme TH as substrate after overnight incubation at 25 degC by spectrophotometric analysis in presence of 12.8 uM unfractionated heparin; type: cell-free
Homo sapiens [16] = species: Homo sapiens; assay: as §8; type: cell-free
[17] = (§9) Binding affinity to human plasma alpha-thrombin exosite-2 using spectrozyme TH as substrate after overnight incubation at 25 degC by spectrophotometric analysis in presence of 4.2 uM unfractionated heparin; type: cell-free
Homo sapiens [18] = species: Homo sapiens; assay: as §9; type: cell-free
[19] = (§10) Binding affinity to human plasma alpha-thrombin exosite-1 using spectrozyme TH as substrate after overnight incubation at 25 degC by spectrophotometric analysis in presence of 15 nM hirugen peptide; type: cell-free
Homo sapiens [20] = species: Homo sapiens; assay: as §10; type: cell-free
[21] = (§11) Binding affinity to human plasma alpha-thrombin exosite-1 using spectrozyme TH as substrate after overnight incubation at 25 degC by spectrophotometric analysis in presence of 5 nM hirugen peptide; type: cell-free
Homo sapiens [22] = species: Homo sapiens; assay: as §11; type: cell-free
[23] = (§12) Binding affinity to human plasma alpha-thrombin exosite-1 using spectrozyme TH as substrate after overnight incubation at 25 degC by spectrophotometric analysis in presence of 3 nM hirugen peptide; type: cell-free
Homo sapiens [24] = species: Homo sapiens; assay: as §12; type: cell-free
Homo sapiens [25] = species: Homo sapiens; assay: Uncompetitive inhibition of human plasma alpha-thrombin using spectrozyme TH as substrate assessed as decrease in enzyme Vmax at 9.9 uM after 2 hrs at 37 degC by Michaelis-Menten equation analysis relative to control; type: cell-free
How it was run: (§13)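 5 nM plasma α-thrombin with fixed inhibitor, preincubated overnight at 25 °C or 2 h at 37 °C in 20 mM Tris-HCl pH 7.4, 100 mM NaCl, 2.5 mM CaCl2, 0.1% PEG8000. Initial Spectrozyme TH (2−80 μM) hydrolysis rate read at 405 nm with under 10% substrate consumption. Michaelis−Menten fit gives KM and VMAX; error ±1 SE.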

[26] = Inhibition of recombinant human thrombin R175A mutant expressed in BHK cells using S2238 as substrate after overnight incubation at 25 degC
How it was run: (§14)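 BHK-expressed, HPC4 immunoaffinity-purified thrombins, activated from prothrombin form. Active-site concentration from amidolysis and antithrombin titration. Enzyme (1.5−7.5 nM final) incubated overnight at 25 °C with inhibitor in Tris pH 7.4 buffer in coated cuvettes. Residual activity from S2238 initial rate at A405, using at least 9−10 points. Logistic fit gives IC50. Ratio is mutant IC50 over wild-type IC50.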

Homo sapiens [27] = species: Homo sapiens; assay: Uncompetitive inhibition of human plasma alpha-thrombin using spectrozyme TH as substrate assessed as decrease in substrate Km at 9.9 uM after 2 hrs at 37 degC by Michaelis-Menten equation analysis relative to control; type: cell-free; how it was run: as §13
Homo sapiens [28] = species: Homo sapiens; assay: Uncompetitive inhibition of human plasma alpha-thrombin using spectrozyme TH as substrate assessed as decrease in substrate Km at 3.6 uM after overnight incubation at 25 degC by Michaelis-Menten equation analysis relative to control; type: cell-free; how it was run: as §13
[29] = Inhibition of recombinant human thrombin R93A mutant expressed in BHK cells using S2238 as substrate after overnight incubation at 25 degC; how it was run: as §14
[30] = Inhibition of recombinant human thrombin R101A mutant expressed in BHK cells using S2238 as substrate after overnight incubation at 25 degC; how it was run: as §14
[31] = Inhibition of recombinant human thrombin R165A mutant expressed in BHK cells using S2238 as substrate after overnight incubation at 25 degC; how it was run: as §14
[32] = Inhibition of recombinant human thrombin R233A mutant expressed in BHK cells using S2238 as substrate after overnight incubation at 25 degC; how it was run: as §14
[33] = Inhibition of recombinant human thrombin K235A mutant expressed in BHK cells using S2238 as substrate after overnight incubation at 25 degC; how it was run: as §14
Homo sapiens [34] = species: Homo sapiens; assay: Selectivity ratio of IC50 for human plasma alpha-thrombin to IC50 for wild type recombinant human thrombin
[35] = Inhibition of recombinant human thrombin K240A mutant expressed in BHK cells using S2238 as substrate after overnight incubation at 25 degC; how it was run: as §14
Plasma = assay: Anticoagulant activity in human plasma assessed as increase in prothrombin time at 568 uM after 30 secs by fibrometric analysis relative to control; type: functional
How it was run: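 Citrated human plasma, one-stage recalcification, fibrometer read-out. APTT: 90 μL plasma + 10 μL inhibitor or vehicle + prewarmed 0.2% ellagic acid, 4 min, then 25 mM CaCl2 (37 °C). PT: inhibitor + plasma 30 s at 37 °C, then prewarmed thromboplastin. Duplicates. Quadratic trend line fit gives concentration doubling clotting time versus vehicle blank.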

[36] = molecular target: Coagulation factor X (Homo sapiens) (UniProt P00742); assay: Inhibition of human factor 10a at 365 uM
Chain of Coagulation factor X (Homo sapiens) (P00742 41-179 limits assumed): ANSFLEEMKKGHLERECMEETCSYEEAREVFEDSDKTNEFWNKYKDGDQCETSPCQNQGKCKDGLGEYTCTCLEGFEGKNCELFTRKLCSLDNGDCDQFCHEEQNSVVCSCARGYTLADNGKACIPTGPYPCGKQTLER
Chain of Coagulation factor X (Homo sapiens) (P00742 235-488 limits assumed): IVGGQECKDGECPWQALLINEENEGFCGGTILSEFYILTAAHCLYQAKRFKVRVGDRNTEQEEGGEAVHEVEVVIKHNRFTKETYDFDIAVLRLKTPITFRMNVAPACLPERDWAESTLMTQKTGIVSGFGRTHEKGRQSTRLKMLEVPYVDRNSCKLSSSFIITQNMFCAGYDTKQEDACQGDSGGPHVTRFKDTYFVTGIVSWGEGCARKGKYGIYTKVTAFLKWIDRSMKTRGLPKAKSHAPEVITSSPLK

Homo sapiens [37] = species: Homo sapiens; assay: Inhibition of human plasma alpha-thrombin assessed as spectrozyme TH hydrolysis at 1 to 900 uM preincubated for 10 mins by spectrophotometric analysis relative to control; type: cell-free
How it was run: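 Human plasma α-thrombin (5 nM final) with inhibitor (1−900 μM final) in 20 mM Tris-HCl pH 7.4, 100 mM NaCl, 2.5 mM CaCl2, 0.1% PEG8000, PEG20000-coated cuvettes, 10 min. Spectrozyme TH then added (30 μM final). Initial rate from A405 increase. Residual activity fitted by logistic equation with floating Hill slope, Y0, YM to give IC50.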

CCOC(=O)c1c(C)oc2cc(OC)c(OCc3oc4cc(OC)c(OCc5oc6cc(OC)c(OS(=O)(=O)[O-])cc6c5C(=O)OCC)cc4c3C(=O)OCC)cc12.[Na+]
IC50 [1]: 1.3 µM | pIC50(app) (Homo sapiens [2]): 5.88 | IC50 [3]: 1.2 µM | pIC50(app) (Homo sapiens [4]): 5.92 | IC50 [5]: 1.6 µM | pIC50(app) (Homo sapiens [6]): 5.78 | IC50 [7]: 1.4 µM | pIC50(app) (Homo sapiens [8]): 5.87 | IC50 [9]: 1.3 µM | pIC50(app) (Homo sapiens [10]): 5.87 | IC50 [11]: 5.6 µM | pIC50(app) (Homo sapiens [12]): 5.26 | IC50 [13]: 3.8 µM | pIC50(app) (Homo sapiens [14]): 5.42 | IC50 [15]: 2.1 µM | pIC50(app) (Homo sapiens [16]): 5.68 | IC50 [17]: 1 µM | pIC50(app) (Homo sapiens [18]): 6 | IC50 [19]: 0.9 µM | pIC50(app) (Homo sapiens [20]): 6.04 | IC50 [21]: 0.8 µM | pIC50(app) (Homo sapiens [22]): 6.1 | IC50 [23]: 0.9 µM | pIC50(app) (Homo sapiens [24]): 6.07 | fold change (FC) (Homo sapiens [25]): 5.7 | IC50 [26]: 0.43 µM | pIC50 [26]: 6.363 | fold change (FC) (Homo sapiens [27]): 4.1 | fold change (FC) (Homo sapiens [28]): 3.1 | IC50 [29]: 0.19 µM | pIC50 [29]: 6.73 | IC50 [30]: 0.39 µM | pIC50 [30]: 6.41 | pIC50 [31]: 6.59 | IC50 [32]: 0.98 µM | pIC50 [32]: 6.01 | IC50 [33]: 0.27 µM | pIC50 [33]: 6.57 | Ratio IC50 (Homo sapiens [34]): 2.5 | IC50 [35]: 0.27 µM | pIC50 [35]: 6.57 | fold change (FC) (Plasma): 2 | inhibition [36]: inactive | Efficacy (Homo sapiens [37]): 80%
